These results are taken from article PMC3428514 (Molecular cell, 2012).

Peptide text beside a SMILES is read from it.

One assay concerns the target caspase-8 (Homo sapiens, UniProt Q14790). Nature of the assay: caspase-8 dimerization by Superdex 200 gel filtration. Format: biochemical. The note with it: 10 μM, 15 minutes at 30°C. In short, it runs like this:
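Recombinant caspase-8 (100 nM) incubated 15 min at 30°C with test compound at 10 μM, DMSO, or 10 μM Ac-VAD-CHO, then run on Superdex 200 gel filtration. Collected fractions analysed by SDS-PAGE with Coomassie Blue staining, and caspase activity measured in each fraction.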
For orientation: In gel filtration, larger molecules generally elute earlier.

A further assay concerns Cdc25B. The note with it: read-out: IC50, Cdc25B; ref Vogt et al., 2003; cited from earlier work.
For another assay, the system named is X-IAP. The note with it: read-out: IC50, X-IAP; ref Glover et al., 2003; cited from earlier work.

Sequence of caspase-8 (Q14790 217-479, species assumed): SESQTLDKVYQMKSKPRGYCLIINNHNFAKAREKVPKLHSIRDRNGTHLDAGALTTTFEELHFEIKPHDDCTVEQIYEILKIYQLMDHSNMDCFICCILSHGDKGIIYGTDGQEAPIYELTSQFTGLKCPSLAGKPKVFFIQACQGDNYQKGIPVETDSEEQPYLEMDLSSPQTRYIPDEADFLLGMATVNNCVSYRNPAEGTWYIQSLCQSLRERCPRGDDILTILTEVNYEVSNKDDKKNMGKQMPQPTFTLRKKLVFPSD

With `CC(=O)N[C@H](C(=O)N[C@@H](C)C(=O)N[C@H](C=O)CC(=O)O)C(C)C` [Ac-VAD-CHO] (Ac-Val-Ala-Asp-aldehyde), the “effect on caspase-8 dimerization” value on caspase-8 is recorded as “shift to the dimeric species”.

In general, IC50 refers to the concentration needed to halve the response being measured. As for `CSC(=S)NN=C(c1ccccn1)c1ccccn1.[Cu][Br]` [Comp-C], the IC50 in the assay on Cdc25B and with X-IAP was greater than 10 µM throughout.
